Test results as given in ChEMBL document CHEMBL3526051 (Drug Metab Dispos, 2012).

Tests used:
[1] = molecular target: Histone deacetylase 4 (Homo sapiens, UniProt P56524); assay: Inhibition of HDAC4 (unknown origin) expressed in HEK293 cells using [3H]acetylated human histone H4 peptide as substrate by scintillation counting
[2] = molecular target: Histone deacetylase 3 (Homo sapiens, UniProt O15379); assay: Inhibition of HDAC3 (unknown origin) expressed in HEK293 cells using [3H]acetylated human histone H4 peptide as substrate by scintillation counting
[3] = molecular target: Histone deacetylase 2 (Homo sapiens, UniProt Q92769); assay: Inhibition of flag-tagged HDAC2 (unknown origin) expressed in SF21 cells using [3H]acetylated human histone H4 peptide as substrate by scintillation counting
[4] = molecular target: Histone deacetylase 1 (Homo sapiens, UniProt Q13547); assay: Inhibition of HDAC1 (unknown origin) expressed in HEK293 cells using [3H]acetylated human histone H4 peptide as substrate by scintillation counting; assay type: cell-based
[5] = molecular target: T1, Histone deacetylase 8 (Homo sapiens, UniProt Q9BY41); assay: Inhibition of his-strep-tagged HDAC8 (unknown origin) expressed in SF9 cells using [3H]acetylated human histone H4 peptide as substrate by scintillation counting
T1 sequence (Q9BY41 whole entry): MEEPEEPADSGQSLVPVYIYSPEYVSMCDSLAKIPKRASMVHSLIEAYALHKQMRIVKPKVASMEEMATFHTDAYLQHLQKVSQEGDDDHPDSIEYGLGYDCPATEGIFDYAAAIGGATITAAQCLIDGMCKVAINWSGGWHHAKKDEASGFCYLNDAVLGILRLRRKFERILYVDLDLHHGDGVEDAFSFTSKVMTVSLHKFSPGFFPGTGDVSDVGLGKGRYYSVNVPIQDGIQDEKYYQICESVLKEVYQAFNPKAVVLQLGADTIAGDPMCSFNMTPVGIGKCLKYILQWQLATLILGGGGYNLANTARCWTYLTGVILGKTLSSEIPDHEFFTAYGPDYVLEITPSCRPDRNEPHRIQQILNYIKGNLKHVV

[6] = molecular target: T2, Protein deacetylase HDAC6 (Homo sapiens, UniProt Q9UBN7); assay: Inhibition of HDAC6 (unknown origin) expressed in HEK293 cells using [3H]acetylated human histone H4 peptide as substrate by scintillation counting
T2 sequence (Q9UBN7 whole entry): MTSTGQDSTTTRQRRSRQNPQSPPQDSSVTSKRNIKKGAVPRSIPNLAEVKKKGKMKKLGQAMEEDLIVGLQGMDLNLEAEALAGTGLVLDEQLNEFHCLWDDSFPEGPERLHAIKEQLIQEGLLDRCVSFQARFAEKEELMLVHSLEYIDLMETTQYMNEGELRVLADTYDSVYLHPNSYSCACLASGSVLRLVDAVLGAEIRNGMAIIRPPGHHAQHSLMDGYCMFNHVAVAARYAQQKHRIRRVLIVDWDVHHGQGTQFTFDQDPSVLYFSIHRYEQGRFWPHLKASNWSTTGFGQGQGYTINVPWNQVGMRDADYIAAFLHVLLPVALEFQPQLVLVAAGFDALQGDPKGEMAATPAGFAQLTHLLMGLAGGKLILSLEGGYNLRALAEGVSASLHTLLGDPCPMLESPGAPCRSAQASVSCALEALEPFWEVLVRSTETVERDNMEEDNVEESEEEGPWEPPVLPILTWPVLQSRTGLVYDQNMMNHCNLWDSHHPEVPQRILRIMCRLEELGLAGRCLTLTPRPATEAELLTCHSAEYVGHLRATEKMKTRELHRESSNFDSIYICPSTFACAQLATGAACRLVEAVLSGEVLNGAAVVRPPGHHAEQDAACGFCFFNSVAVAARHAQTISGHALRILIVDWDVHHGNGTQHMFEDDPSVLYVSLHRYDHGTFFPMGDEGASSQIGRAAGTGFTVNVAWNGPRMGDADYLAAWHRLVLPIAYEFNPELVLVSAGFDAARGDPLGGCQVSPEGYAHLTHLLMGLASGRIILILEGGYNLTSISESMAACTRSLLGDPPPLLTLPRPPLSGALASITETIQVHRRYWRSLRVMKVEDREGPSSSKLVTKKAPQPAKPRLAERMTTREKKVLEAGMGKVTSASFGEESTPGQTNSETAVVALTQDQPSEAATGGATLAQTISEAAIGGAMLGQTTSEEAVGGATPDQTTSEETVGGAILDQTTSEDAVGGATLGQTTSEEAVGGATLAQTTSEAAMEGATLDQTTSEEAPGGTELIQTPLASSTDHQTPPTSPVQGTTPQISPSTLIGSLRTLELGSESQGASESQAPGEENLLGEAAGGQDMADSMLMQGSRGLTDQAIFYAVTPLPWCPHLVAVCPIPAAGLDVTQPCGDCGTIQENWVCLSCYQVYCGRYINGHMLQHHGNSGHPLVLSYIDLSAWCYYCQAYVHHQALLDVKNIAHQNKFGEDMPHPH

[7] = molecular target: CYP3A5 (Homo sapiens, UniProt P20815); assay: Activity of recombinant human CYP3A5 expressed in Escherichia coli JM109 co-expressing P450 reductase assessed as enzyme-mediated drug metabolism measured as compound remaining after 1 hr by LC-MS analysis; assay type: ADME; settings: read-out: Stability
Method in brief: (§1)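 Whole E. coli cells were diluted in PSE buffer (50 mM KH2PO4, 250 mM sucrose, 0.25 mM EDTA, pH 7.4) to 100 mg/ml wet biomass. Each suspension was mixed with DL-isocitrate and substrate stock (5 mg/ml in ACN/DMSO 19:1) in aerated caps. Incubation was at 30°C, 1100 rpm for 0.5 or 1 h. Reactions were stopped with ACN/methanol (1:1) and centrifuged, and the supernatant was analysed by LC-MS.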

[8] = molecular target: T3, CYP3A4 (Homo sapiens, UniProt P08684); assay: Activity of recombinant human CYP3A4 expressed in Escherichia coli JM109 co-expressing P450 reductase assessed as enzyme-mediated drug metabolism measured as compound remaining after 1 hr by LC-MS analysis; assay type: ADME; settings: read-out: Stability; method in brief: as §1
[9] = molecular target: CYP1A2 (Homo sapiens, UniProt P05177); assay: Activity of recombinant human CYP1A2 expressed in Escherichia coli JM109 co-expressing P450 reductase assessed as enzyme-mediated drug metabolism measured as compound remaining after 1 hr by LC-MS analysis; assay type: ADME; settings: read-out: Stability; method in brief: as §1
[10] = molecular target: T3, CYP3A4; assay: Activity of recombinant human CYP3A4 expressed in supersomes assessed as enzyme-mediated drug metabolism measured as compound remaining at 10 uM after 1 hr by LC-MS analysis; assay type: ADME; settings: read-out: Stability
Method in brief: (§2)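 Insect-cell Supersomes coexpressing the rh P450 and rh P450 reductase were incubated with 10 µM substrate in 185 mM HEPES pH 7.5. The mix contained 6.65 mM MgCl2, 0.5 mM NADP, 2.54 mM DL-isocitrate and isocitric dehydrogenase. The reaction was started with the NADPH-regenerating system and run 1 h at 30°C without shaking. It was extracted with 1 volume ACN, centrifuged at 21,000g, and the supernatant analysed by LC-MS.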

[11] = molecular target: CYP2C19 (Homo sapiens, UniProt P33261); assay: Activity of recombinant human CYP2C19 expressed in Escherichia coli JM109 co-expressing P450 reductase assessed as enzyme-mediated drug metabolism measured as compound remaining after 1 hr by LC-MS analysis; assay type: ADME; settings: read-out: Stability; method in brief: as §1
[12] = molecular target: CYP1A1 (Homo sapiens, UniProt P04798); assay: Activity of recombinant human CYP1A1 expressed in Escherichia coli JM109 co-expressing P450 reductase assessed as enzyme-mediated drug metabolism measured as compound remaining after 1 hr by LC-MS analysis; assay type: ADME; settings: read-out: Stability; method in brief: as §1
[13] = molecular target: T3, CYP3A4; assay: Activity of recombinant human CYP3A4 expressed in Escherichia coli JM109 co-expressing P450 reductase assessed as enzyme-mediated drug metabolism measured as compound remaining after 1 hr by LC-MS analysis in presence of cytochrome b5; assay type: ADME; settings: read-out: Stability; method in brief: as §1
[14] = molecular target: CYP4A11 (Homo sapiens, UniProt Q02928); assay: Activity of recombinant human CYP4A11 expressed in Escherichia coli JM109 co-expressing P450 reductase assessed as enzyme-mediated drug metabolism measured as compound remaining after 1 hr by LC-MS analysis; assay type: ADME; settings: read-out: Stability; method in brief: as §1
[15] = molecular target: CYP2B6 (Homo sapiens, UniProt P20813); assay: Activity of recombinant human CYP2B6 expressed in Escherichia coli JM109 co-expressing P450 reductase assessed as enzyme-mediated drug metabolism measured as compound remaining after 1 hr by LC-MS analysis; assay type: ADME; settings: read-out: Stability; method in brief: as §1
[16] = molecular target: CYP2C18 (Homo sapiens, UniProt P33260); assay: Activity of recombinant human CYP2C18 expressed in Escherichia coli JM109 co-expressing P450 reductase assessed as enzyme-mediated drug metabolism measured as compound remaining after 1 hr by LC-MS analysis; assay type: ADME; settings: read-out: Stability; method in brief: as §1
[17] = molecular target: CYP2A6 (Homo sapiens, UniProt P11509); assay: Activity of recombinant human CYP2A6 expressed in Escherichia coli JM109 co-expressing P450 reductase assessed as enzyme-mediated drug metabolism measured as compound remaining after 1 hr by LC-MS analysis; assay type: ADME; settings: read-out: Stability; method in brief: as §1
[18] = molecular target: T4, CYP2D6 (Homo sapiens, UniProt P10635); assay: Activity of recombinant human CYP2D6 expressed in supersomes assessed as enzyme-mediated drug metabolism measured as compound remaining at 10 uM after 1 hr by LC-MS analysis; assay type: ADME; settings: read-out: Stability; method in brief: as §2
[19] = molecular target: CYP2C8 (Homo sapiens, UniProt P10632); assay: Activity of recombinant human CYP2C8 expressed in Escherichia coli JM109 co-expressing P450 reductase assessed as enzyme-mediated drug metabolism measured as compound remaining after 1 hr by LC-MS analysis; assay type: ADME; settings: read-out: Stability; method in brief: as §1
[20] = molecular target: CYP2C9 (Homo sapiens, UniProt P11712); assay: Activity of recombinant human CYP2C9 expressed in Escherichia coli JM109 co-expressing P450 reductase assessed as enzyme-mediated drug metabolism measured as compound remaining after 1 hr by LC-MS analysis; assay type: ADME; settings: read-out: Stability; method in brief: as §1
[21] = molecular target: CYP1B1 (Homo sapiens, UniProt Q16678); assay: Activity of recombinant human CYP1B1 expressed in Escherichia coli JM109 co-expressing P450 reductase assessed as enzyme-mediated drug metabolism measured as compound remaining after 1 hr by LC-MS analysis; assay type: ADME; settings: read-out: Stability; method in brief: as §1
[22] = molecular target: T4, CYP2D6; assay: Activity of recombinant human CYP2D6 expressed in Escherichia coli JM109 co-expressing P450 reductase assessed as enzyme-mediated drug metabolism measured as compound remaining after 1 hr by LC-MS analysis; assay type: ADME; settings: read-out: Stability; method in brief: as §1
[23] = Drug metabolism in Escherichia coli JM109 assessed as compound remaining after 1 hr by LC-MS analysis; assay type: ADME, organism-based; settings: read-out: Stability; method in brief: as §1
[24] = molecular target: CYP2E1 (Homo sapiens, UniProt P05181); assay: Activity of recombinant human CYP2E1 expressed in Escherichia coli JM109 co-expressing P450 reductase assessed as enzyme-mediated drug metabolism measured as compound remaining after 1 hr by LC-MS analysis; assay type: ADME; settings: read-out: Stability; method in brief: as §1

Sequence of Histone deacetylase 3 (O15379 whole entry): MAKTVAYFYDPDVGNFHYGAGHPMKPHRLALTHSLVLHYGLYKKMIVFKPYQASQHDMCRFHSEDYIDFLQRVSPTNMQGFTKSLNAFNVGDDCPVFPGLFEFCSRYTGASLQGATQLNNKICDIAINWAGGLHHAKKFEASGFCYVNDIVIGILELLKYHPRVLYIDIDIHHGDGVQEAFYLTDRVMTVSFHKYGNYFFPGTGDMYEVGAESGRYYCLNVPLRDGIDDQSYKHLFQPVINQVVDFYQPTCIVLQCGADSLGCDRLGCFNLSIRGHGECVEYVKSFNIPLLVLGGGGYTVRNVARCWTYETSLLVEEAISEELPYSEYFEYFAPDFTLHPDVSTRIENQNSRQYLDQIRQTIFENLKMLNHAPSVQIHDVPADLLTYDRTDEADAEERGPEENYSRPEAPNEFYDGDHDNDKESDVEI
Sequence of Histone deacetylase 1 (Q13547 whole entry): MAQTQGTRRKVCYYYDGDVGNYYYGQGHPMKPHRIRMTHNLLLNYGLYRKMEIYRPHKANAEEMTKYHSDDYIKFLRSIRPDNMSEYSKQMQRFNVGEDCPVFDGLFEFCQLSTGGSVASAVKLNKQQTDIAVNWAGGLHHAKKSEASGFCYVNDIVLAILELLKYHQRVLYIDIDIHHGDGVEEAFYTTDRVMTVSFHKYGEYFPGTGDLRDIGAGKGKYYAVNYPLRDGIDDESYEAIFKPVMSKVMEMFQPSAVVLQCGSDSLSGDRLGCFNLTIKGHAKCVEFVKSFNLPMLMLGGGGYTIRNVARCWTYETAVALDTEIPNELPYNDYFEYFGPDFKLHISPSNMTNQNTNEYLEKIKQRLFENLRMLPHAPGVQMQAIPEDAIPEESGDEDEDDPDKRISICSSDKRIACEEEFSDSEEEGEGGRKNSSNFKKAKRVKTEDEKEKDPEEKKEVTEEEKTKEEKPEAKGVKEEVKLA
T3 sequence (P08684 whole entry): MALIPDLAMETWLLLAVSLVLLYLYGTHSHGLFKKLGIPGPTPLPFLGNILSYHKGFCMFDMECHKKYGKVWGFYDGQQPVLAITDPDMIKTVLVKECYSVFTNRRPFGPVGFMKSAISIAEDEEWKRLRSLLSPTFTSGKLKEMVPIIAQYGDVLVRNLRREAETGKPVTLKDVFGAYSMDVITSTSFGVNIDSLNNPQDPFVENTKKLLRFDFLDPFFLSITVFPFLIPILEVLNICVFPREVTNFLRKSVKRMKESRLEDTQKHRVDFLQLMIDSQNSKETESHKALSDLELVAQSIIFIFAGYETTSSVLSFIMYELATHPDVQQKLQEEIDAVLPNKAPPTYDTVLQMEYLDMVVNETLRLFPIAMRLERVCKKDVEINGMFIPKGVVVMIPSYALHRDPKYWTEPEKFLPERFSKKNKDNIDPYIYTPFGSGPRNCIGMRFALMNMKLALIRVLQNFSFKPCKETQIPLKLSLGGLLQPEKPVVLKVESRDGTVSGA
Sequence of Histone deacetylase 2 (Q92769 whole entry): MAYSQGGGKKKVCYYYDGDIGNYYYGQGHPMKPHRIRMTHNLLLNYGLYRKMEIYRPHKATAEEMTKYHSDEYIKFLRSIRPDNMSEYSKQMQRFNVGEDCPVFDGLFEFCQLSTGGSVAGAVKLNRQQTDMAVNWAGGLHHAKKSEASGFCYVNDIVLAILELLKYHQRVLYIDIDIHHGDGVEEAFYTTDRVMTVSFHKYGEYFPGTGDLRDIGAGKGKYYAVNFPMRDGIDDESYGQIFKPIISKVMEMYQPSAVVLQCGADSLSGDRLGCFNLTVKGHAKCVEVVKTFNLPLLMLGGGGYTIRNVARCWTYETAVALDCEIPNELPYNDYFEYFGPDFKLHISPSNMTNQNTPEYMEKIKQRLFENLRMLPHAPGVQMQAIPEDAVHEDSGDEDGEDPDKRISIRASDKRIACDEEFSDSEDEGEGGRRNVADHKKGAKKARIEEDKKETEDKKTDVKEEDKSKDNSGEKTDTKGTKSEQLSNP
Sequence of Histone deacetylase 4 (P56524 whole entry): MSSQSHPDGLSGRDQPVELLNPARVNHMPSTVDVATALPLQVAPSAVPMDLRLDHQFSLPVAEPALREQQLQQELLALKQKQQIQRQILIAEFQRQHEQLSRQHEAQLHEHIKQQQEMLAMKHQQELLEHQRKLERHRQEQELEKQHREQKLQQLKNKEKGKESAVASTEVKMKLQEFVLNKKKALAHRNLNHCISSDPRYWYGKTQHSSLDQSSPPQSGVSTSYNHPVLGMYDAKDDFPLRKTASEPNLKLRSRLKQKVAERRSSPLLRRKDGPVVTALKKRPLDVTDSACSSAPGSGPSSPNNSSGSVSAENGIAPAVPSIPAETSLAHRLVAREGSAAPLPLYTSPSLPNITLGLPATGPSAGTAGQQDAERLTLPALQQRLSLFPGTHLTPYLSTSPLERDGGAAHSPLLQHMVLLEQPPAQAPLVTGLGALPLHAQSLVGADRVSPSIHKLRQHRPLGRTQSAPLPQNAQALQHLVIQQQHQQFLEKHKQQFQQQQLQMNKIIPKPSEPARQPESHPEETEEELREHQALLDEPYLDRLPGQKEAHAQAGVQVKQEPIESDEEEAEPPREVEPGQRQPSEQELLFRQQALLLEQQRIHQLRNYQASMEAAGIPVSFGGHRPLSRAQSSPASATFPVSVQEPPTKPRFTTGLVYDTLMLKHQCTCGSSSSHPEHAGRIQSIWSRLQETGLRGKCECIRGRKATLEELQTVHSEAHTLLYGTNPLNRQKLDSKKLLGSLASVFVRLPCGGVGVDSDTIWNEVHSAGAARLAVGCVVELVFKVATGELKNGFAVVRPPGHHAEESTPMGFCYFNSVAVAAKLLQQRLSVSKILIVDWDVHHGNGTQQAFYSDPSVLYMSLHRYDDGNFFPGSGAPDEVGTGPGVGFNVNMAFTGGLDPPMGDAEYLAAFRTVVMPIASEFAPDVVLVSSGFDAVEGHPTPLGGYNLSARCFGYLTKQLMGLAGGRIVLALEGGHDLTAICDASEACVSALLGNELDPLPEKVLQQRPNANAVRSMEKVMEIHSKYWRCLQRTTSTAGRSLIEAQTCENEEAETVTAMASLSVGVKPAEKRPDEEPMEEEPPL
T4 sequence (P10635 whole entry): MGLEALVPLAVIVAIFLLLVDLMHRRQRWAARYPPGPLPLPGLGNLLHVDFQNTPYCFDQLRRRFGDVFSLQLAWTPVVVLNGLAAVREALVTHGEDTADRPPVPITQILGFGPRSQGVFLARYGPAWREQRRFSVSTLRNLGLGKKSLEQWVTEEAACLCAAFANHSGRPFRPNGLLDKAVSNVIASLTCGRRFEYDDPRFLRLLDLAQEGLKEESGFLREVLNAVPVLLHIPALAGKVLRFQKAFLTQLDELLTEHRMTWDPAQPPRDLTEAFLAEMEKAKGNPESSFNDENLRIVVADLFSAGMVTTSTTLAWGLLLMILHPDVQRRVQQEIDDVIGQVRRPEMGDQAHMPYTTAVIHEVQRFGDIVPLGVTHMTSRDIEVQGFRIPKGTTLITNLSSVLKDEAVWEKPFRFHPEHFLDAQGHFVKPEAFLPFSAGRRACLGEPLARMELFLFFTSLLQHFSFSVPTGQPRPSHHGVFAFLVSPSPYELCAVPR
Sequence of CYP2C18 (P33260 whole entry): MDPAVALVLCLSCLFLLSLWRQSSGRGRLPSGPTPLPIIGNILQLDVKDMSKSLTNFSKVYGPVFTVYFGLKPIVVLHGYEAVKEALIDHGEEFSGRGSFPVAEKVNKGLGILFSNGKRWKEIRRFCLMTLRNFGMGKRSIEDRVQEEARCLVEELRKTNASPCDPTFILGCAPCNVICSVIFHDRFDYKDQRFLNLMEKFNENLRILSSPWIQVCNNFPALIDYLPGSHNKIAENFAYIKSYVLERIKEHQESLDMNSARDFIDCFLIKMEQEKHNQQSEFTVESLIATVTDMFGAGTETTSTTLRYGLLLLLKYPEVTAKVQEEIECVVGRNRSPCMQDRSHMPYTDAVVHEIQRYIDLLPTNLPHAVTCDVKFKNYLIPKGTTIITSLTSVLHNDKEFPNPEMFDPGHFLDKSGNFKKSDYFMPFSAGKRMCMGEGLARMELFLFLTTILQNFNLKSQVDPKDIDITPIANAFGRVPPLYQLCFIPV
Sequence of CYP1B1 (Q16678 whole entry): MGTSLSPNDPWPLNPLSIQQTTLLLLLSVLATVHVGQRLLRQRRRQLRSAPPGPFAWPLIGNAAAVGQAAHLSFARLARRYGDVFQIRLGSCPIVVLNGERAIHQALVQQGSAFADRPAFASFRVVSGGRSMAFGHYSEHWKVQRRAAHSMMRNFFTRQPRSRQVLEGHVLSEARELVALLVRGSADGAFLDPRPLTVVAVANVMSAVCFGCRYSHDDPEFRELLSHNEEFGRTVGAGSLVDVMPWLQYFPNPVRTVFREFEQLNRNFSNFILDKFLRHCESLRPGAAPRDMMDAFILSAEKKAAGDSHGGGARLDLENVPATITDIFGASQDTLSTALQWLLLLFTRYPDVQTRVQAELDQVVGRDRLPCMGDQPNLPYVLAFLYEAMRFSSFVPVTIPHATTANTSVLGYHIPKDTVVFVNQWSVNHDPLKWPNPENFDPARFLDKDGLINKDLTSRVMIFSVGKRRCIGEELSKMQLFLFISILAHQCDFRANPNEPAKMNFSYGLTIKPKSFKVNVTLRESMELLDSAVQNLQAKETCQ
Sequence of CYP3A5 (P20815 whole entry): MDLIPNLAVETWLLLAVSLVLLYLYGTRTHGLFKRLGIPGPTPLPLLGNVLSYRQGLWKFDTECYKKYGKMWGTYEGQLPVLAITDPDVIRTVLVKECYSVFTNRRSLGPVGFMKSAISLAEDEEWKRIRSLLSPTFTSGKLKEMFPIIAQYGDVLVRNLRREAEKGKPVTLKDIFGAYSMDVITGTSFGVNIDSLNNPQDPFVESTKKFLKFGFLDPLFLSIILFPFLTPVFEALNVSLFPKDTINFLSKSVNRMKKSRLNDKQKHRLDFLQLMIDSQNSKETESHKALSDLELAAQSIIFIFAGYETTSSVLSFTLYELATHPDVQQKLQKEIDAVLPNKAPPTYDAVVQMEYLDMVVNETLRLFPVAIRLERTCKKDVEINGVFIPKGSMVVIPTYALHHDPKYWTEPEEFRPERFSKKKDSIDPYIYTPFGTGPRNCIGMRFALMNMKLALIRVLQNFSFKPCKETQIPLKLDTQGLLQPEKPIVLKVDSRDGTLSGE

Row | SMILES | IC50 [1] [µM] | IC50 [2] [µM] | IC50 [3] [µM] | IC50 [4] [µM] | IC50 [5] [µM] | IC50 [6] [µM] | other results
1 | C[C@@]12Nc3ccccc3[C@]1(O)CCN2Cc1ccc(/C=C/C(=O)NO)cc1 | 0.23 | 0.18 | 1.5 | 0.14 | 0.92 | 0.062 | –
2 | C[C@@]12Nc3ccccc3[C@]1(O)CCN2Cc1ccc(/C=C/C(N)=O)cc1 | 1 | 0.93 | 6 | 0.97 | 23 | 1.1 | –
3 | Cc1[nH]c2ccccc2c1CCNCc1ccc(/C=C/C(=O)NO)cc1 [PANOBINOSTAT] | – | – | – | – | – | – | remaining at 1 h [7]: 73%; remaining at 1 h [8]: 37%; remaining at 1 h [9]: 72%; remaining at 1 h, 10 µM [10]: 94%; remaining at 1 h [11]: 80%; remaining at 1 h [12]: 61%; remaining at 1 h [13]: 45%; remaining at 1 h [14]: 59%; remaining at 1 h [15]: 62%; remaining at 1 h [16]: 56%; remaining at 1 h [17]: 81%; remaining at 1 h, 10 µM [18]: 94%; remaining at 1 h [19]: 63%; remaining at 1 h [20]: 34%; remaining at 1 h [21]: 79%; remaining at 1 h [22]: 44%; remaining at 1 h [23]: 55%; remaining at 1 h [24]: 50%

Second part, led by results:

Row | IC50 [1] [µM] | IC50 [2] [µM] | IC50 [3] [µM] | IC50 [4] [µM] | IC50 [5] [µM] | IC50 [6] [µM] | SMILES | other results
4 | 4.6 | 3.3 | 27 | 4.6 | 6.8 | 4.9 | Cc1[nH]c2cc(O)ccc2c1CCNCc1ccc(/C=C/C(N)=O)cc1 | –
5 | 18 | 22 | 29 | 11 | 22 | > 30 | Cc1[nH]c2ccccc2c1CCNCc1ccc(/C=C/C(N)=O)cc1 | –
